Assays:
[1] = system: Trypanosoma brucei brucei; assay: Antitrypanosomal activity against wild type Trypanosoma brucei brucei Lister 427 after 3 days by alamar blue assay; assay type: functional, organism-based
Procedure, shortened: (§1)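 Bloodstream-form T. b. brucei (wild-type s427; TbAT1-KO, made from s427 by TbAT1 deletion; B48, selected from TbAT1-KO in vitro on pentamidine, lacking functional HAPT1). Cells were exposed to compound for 48 h, then resazurin (Alamar blue) was added for a further 24 h. A single fluorescence reading gave EC50.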

[2] = system: Trypanosoma brucei brucei; assay: Resistance factor, ratio of EC50 for diminazene aceturate-resistant TbAT1 gene-deficient Trypanosoma brucei brucei AT1-KO to EC50 for wild type Trypanosoma brucei brucei Lister 427; assay type: functional
Procedure, shortened: (§2)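 Resistance factor is the EC50 in the resistant line (TbAT1-KO or B48) divided by the EC50 in wild-type s427. […] Resistant and wild-type EC50s were compared by Student t-test.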

[3] = system: Trypanosoma brucei rhodesiense; assay: Antitrypanosomal activity against Trypanosoma brucei rhodesiense STIB900 infected in rat L6 cells after 72 hrs by alamar blue assay; assay type: functional, organism-based
[4] = Inhibition of Trypanosoma brucei brucei LAPT1 assessed as [3H]-pentamidine uptake after 120 secs by scintillation counting
Procedure, shortened: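 LAPT1 transport: late-log trypanosomes from HMI-9/10% FBS culture washed into pH 7.3 HEPES-bicarbonate-glucose buffer; 1 μM final [³H]-pentamidine uptake over 120 s with competitor. Uptake terminated with 2 mM ice-cold pentamidine and oil centrifugation; counted by scintillation, Ki from sigmoid curves; triplicate, at least three separate occasions.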

[5] = Selectivity index, ratio of EC50 for rat L6 cells to EC50 for Trypanosoma brucei rhodesiense STIB900; assay type: toxicity, cell-based; details: for selectivity ratio: L6 cells, read-out: Ratio EC50; for Ratio EC50: l6
Procedure, shortened: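 Ratio of EC₅₀ in L6 cells to EC₅₀ against T. b. rhodesiense STIB900, both from Alamar blue assays.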

[6] = system: Trypanosoma brucei brucei; assay: Resistance factor, ratio of EC50 for diminazene-, pentamidine-, and melaminophenyl arsenical-resistant HAPT1-deficient Trypanosoma brucei brucei B48 to EC50 for wild type Trypanosoma brucei brucei Lister 427; assay type: functional; procedure, shortened: as §2
[7] = Cytotoxicity against human HEK cells after 3 days by alamar blue assay; assay type: cell-based, HEK293; details: Homo sapiens, HEK293, 72 h
Procedure, shortened: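 Human embryonic kidney cells tested by resazurin (Alamar blue) assay: 48 h with compound, then 24 h more after dye addition, single reading; EC₅₀ derived.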

[8] = Selectivity index, ratio of EC50 for human HEK cells to EC50 for wild type Trypanosoma brucei brucei Lister 427; assay type: toxicity, cell-based, HEK293; details: for selectivity ratio: HEK cells, read-out: Ratio EC50
Procedure, shortened: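 Ratio of EC₅₀ in HEK cells to EC₅₀ in wild-type T. b. brucei s427, both from resazurin assays.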

[9] = system: Trypanosoma brucei brucei; assay: Antitrypanosomal activity against diminazene-, pentamidine-, and melaminophenyl arsenical-resistant HAPT1-deficient Trypanosoma brucei brucei B48 after 3 days by alamar blue assay; assay type: functional, organism-based; procedure, shortened: as §1
L6 = assay: Cytotoxicity against rat L6 cells after 72 hrs by alamar blue assay; assay type: cell-based
[10] = system: Trypanosoma brucei brucei; assay: Antitrypanosomal activity against diminazene aceturate-resistant TbAT1 gene-deficient Trypanosoma brucei brucei AT1-KO after 3 days by alamar blue assay; assay type: functional, organism-based; procedure, shortened: as §1
[11] = Trypanosoma brucei, Lister 427, 72 h
[12] = Trypanosoma brucei, STIB900, 72 h
[13] = Trypanosoma brucei, AT1-KO, 72 h

| Compound | EC50 [1, 11] [nM] | Ratio EC50 [2] | EC50 [3, 12] [nM] | Ki [4] [nM] | selectivity ratio [5] | Ratio EC50 [6] | EC50 [7] [nM] | selectivity ratio [8] | EC50 ([9]; Trypanosoma brucei, B48, 72 h) [nM] | EC50 (L6; Rattus norvegicus, L6, 72 h) [nM] | EC50 [10, 13] [nM] | EC50 [1] [nM] | Ratio EC50 [5] | EC50 [9] [nM] | EC50 (L6; l6) [nM] | EC50 [10] [nM] | EC50 [3] [nM] | Ratio EC50 ([8]; hek293) |
| --- | --- | --- | --- | --- | --- | --- | --- | --- | --- | --- | --- | --- | --- | --- | --- | --- | --- | --- |
| CCCCCC[P+](CCCCCC)(CCCCCC)Cc1ccc(C(=O)c2ccc(C[P+](CCCCCC)(CCCCCC)CCCCCC)cc2)cc1.[Br-].[Br-] | 38 | 1.2 | 112 | 25000 | 10 | 0.9 | 16600 | 438 | 35 | 1110 | 47 |  |  |  |  |  |  |  |
| Cc1ccc([P+](Cc2ccc(Cc3ccc(C[P+](c4ccccc4)(c4ccccc4)c4ccc(C)cc4)cc3)cc2)(c2ccccc2)c2ccccc2)cc1.[Br-].[Br-] | 240 | 0.8 | 200 | 20000 | 22 | 0.7 | > 300000 | > 1250 | 180 | 4470 | 190 |  |  |  |  |  |  |  |
| Cc1ccc([P+](Cc2ccc(CCc3ccc(C[P+](c4ccc(C)cc4)(c4ccc(C)cc4)c4ccc(C)cc4)cc3)cc2)(c2ccc(C)cc2)c2ccc(C)cc2)cc1.[Br-].[Br-] |  | 1 | 84 |  |  | 1 | 32400 | 213 |  |  |  | 150 | 7.8 | 150 | 656 | 150 |  |  |
| C[P+](Cc1ccc(C(=O)c2ccc(C[P+](C)(c3ccccc3)c3ccccc3)cc2)cc1)(c1ccccc1)c1ccccc1.[Br-].[Br-] | 1530 | 1.4 | 656 |  | 177 | 1.3 | > 300000 | > 200 | 2050 | 116000 | 2080 |  |  |  |  |  |  |  |
| COc1ccccc1[P+](Cc1ccc(C(=O)c2ccc(C[P+](c3ccccc3OC)(c3ccccc3OC)c3ccccc3OC)cc2)cc1)(c1ccccc1OC)c1ccccc1OC.[Br-].[Br-] | 110 | 1.5 | 200 |  | 45 | 0.7 | 131000 | 1180 | 80 | 9000 | 160 |  |  |  |  |  |  |  |
| CCCC[P+](CCCC)(CCCC)Cc1ccc(C(=O)c2ccc(C[P+](CCCC)(CCCC)CCCC)cc2)cc1.[Br-].[Br-] | 480 | 2.7 | 355 |  | 315 | 3.4 | > 300000 | > 620 | 1630 | 112000 | 1320 |  |  |  |  |  |  |  |
| CC(C)[P+](Cc1ccc(Oc2ccc(C[P+](c3ccccc3)(c3ccccc3)C(C)C)cc2)cc1)(c1ccccc1)c1ccccc1.[Br-].[Br-] | 330 | 1 | 585 |  | 8.6 | 1 | > 300000 | > 900 | 330 | 5000 | 330 |  |  |  |  |  |  |  |
| Cc1ccc(C[P+](c2ccccc2)(c2ccccc2)c2ccccc2)cc1.[Br-] |  | 0.8 |  | 25000 |  | 0.5 |  |  |  |  |  | 43 | 35.5 | 22 | 12900 | 33 | 364 | > 7000 |
| O=C(c1ccc(C[P+](C2CCCCC2)(C2CCCCC2)C2CCCCC2)cc1)c1ccc(C[P+](C2CCCCC2)(C2CCCCC2)C2CCCCC2)cc1.[Br-].[Br-] | 140 | 1.6 | 197 | 39000 | 166 | 1.8 | > 300000 | > 2100 | 250 | 32700 | 230 |  |  |  |  |  |  |  |
| Cc1ccc([P+](Cc2ccc(Cc3ccc(C[P+](c4ccc(C)cc4)(c4ccc(C)cc4)c4ccc(C)cc4)cc3)cc2)(c2ccc(C)cc2)c2ccc(C)cc2)cc1.[Br-].[Br-] | 80 | 1 | 99 |  | 24 | 0.9 | 233000 | 2900 | 74 | 2330 | 80 |  |  |  |  |  |  |  |
| O=C(c1ccc(C[P+](c2ccccc2)(c2ccccc2)C2CCCCC2)cc1)c1ccc(C[P+](c2ccccc2)(c2ccccc2)C2CCCCC2)cc1.[Br-].[Br-] | 300 | 1.4 | 430 | 19000 | 155 | 1.1 | > 300000 | > 1000 | 330 | 65800 | 410 |  |  |  |  |  |  |  |
| Cc1ccc([P+](Cc2ccc(Oc3ccc(C[P+](c4ccccc4)(c4ccccc4)c4ccc(C)cc4)cc3)cc2)(c2ccccc2)c2ccccc2)cc1.[Br-].[Br-] | 82 | 0.9 | 142 |  | 23 | 0.8 | 240000 | 2930 | 64 | 3340 | 77 |  |  |  |  |  |  |  |
| Cc1cccc([P+](Cc2ccc(C(=O)c3ccccc3)cc2)(c2cccc(C)c2)c2cccc(C)c2)c1.[Br-] | 170 | 0.8 | 274 |  | 9.5 | 0.7 | 48200 | 281 | 110 | 2610 | 150 |  |  |  |  |  |  |  |
| CC(C)[P+](Cc1ccc(Cc2ccc(C[P+](c3ccccc3)(c3ccccc3)C(C)C)cc2)cc1)(c1ccccc1)c1ccccc1.[Br-].[Br-] | 440 | 0.9 | 534 |  | 6.4 | 1 | > 300000 | > 680 | 430 | 3440 | 400 |  |  |  |  |  |  |  |
| COc1ccc([P+](Cc2ccc(C(=O)c3ccc(C[P+](c4ccc(OC)cc4)(c4ccc(OC)cc4)c4ccc(OC)cc4)cc3)cc2)(c2ccc(OC)cc2)c2ccc(OC)cc2)cc1.[Br-].[Br-] | 320 | 1.6 | 290 |  | 40 | 0.7 | 172000 | 529 | 230 | 11800 | 520 |  |  |  |  |  |  |  |
| [Br-].[Br-].c1ccc2c([P+](Cc3ccc(Oc4ccc(C[P+](c5cccc6ccccc56)(c5cccc6ccccc56)c5cccc6ccccc56)cc4)cc3)(c3cccc4ccccc34)c3cccc4ccccc34)cccc2c1 | 160 | 0.9 | 384 |  | 9 | 0.8 | 114000 | 722 | 128 | 3450 | 140 |  |  |  |  |  |  |  |
| O=C(c1ccc(C[P+](c2ccccc2)(c2ccccc2)c2ccccc2)cc1)c1ccc(C[P+](c2ccccc2)(c2ccccc2)c2ccccc2)cc1.[Br-].[Br-] | 240 | 1.5 | 260 | 49000 | 282 | 1.6 | > 300000 | > 1250 | 380 | 73300 | 360 |  |  |  |  |  |  |  |
| Cc1ccc([P+](Cc2ccc(C(=O)c3ccc(C[P+](c4ccccc4)(c4ccccc4)c4ccc(C)cc4)cc3)cc2)(c2ccccc2)c2ccccc2)cc1.[Br-].[Br-] | 180 | 1 | 260 |  | 62 | 1 | 261000 | 1450 | 183 | 16300 | 182 |  |  |  |  |  |  |  |
| Cc1ccc([P+](CCc2ccc(CCCc3ccc(CC[P+](c4ccc(C)cc4)(c4ccc(C)cc4)c4ccc(C)cc4)cc3)cc2)(c2ccc(C)cc2)c2ccc(C)cc2)cc1.[Cl-].[Cl-] | 77 | 0.6 | 73 |  | 8.8 | 0.6 | 5600 | 73 | 48 | 645 | 43 |  |  |  |  |  |  |  |

From ChEMBL document CHEMBL2040794, “Synthesis and structure-activity analysis of new phosphonium salts with potent activity against African trypanosomes” (J Med Chem, 2012)
